Screening results (PubChem)
Only some compounds are listed: those with a hit (about 2.2% of all), similar ones and a draw of the others.
MT1-MMP act inh: blocks activation of human MT1-MMP; HT1080 RFP-PRO-GFP cells, GFP/RFP ratio fluorescence, overnight; percent of plate control window, DMSO zero; GFP/RFP ratio change, % at 20 µM; 360,000 compounds, 0.061% hits;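 active means GFP/RFP ratio change of at least 30% with cell ATP level not reduced by more than half and red fluorescence within 50% of control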
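Assay system: RFP-PRO-GFP reporter HT1080 cells; read-out basis: GFP/RFP fluorescence ratio; benchmarks: DMSO wells and RFP-L50D-GFP cells; doses: 20 µM single dose, 1% DMSO; schedule: overnight cell settling, then overnight compound exposure, 37 °C, 5% CO2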
SKN-1 inh: inhibitors of C. elegans SKN-1. C. elegans VP596 Pgst-4::GFP/RFP ratio, acrylamide-induced, 24 h. inhibition, % at 21.8 µM. 360,000 compounds, 0.49% hits;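 active means interference check ratio from 0.5 to 1.5 plus GFP to RFP signal ratio inhibition reaching or exceeding a fixed threshold, cut at about 30% in these data, passing the limit was not always enough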
Neddyl block: blocks human cullin neddylation; P61081+Q13564; TR-FRET cullin neddylation, biochemical; calls only at 25 µM; 360,000 compounds, 0.58% hits; AID 651699; in the data active means inhibition above about 36%
KLK7 zymogen act: activates the human kallikrein-7 zymogen; P49862; purified proKLK7, EDANS-DABCYL substrate fluorescence; 100% is mature enzyme control, 0% vehicle; activation, % at 7 µM; 370,000 compounds, 0.9% hits; AID 652039;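 active means activation above the mean of all tested compounds plus 3 SD, computed per campaign excluding outliers beyond control limits, cut at about 13% in these data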
Target sequence (P49862 whole entry, looked up): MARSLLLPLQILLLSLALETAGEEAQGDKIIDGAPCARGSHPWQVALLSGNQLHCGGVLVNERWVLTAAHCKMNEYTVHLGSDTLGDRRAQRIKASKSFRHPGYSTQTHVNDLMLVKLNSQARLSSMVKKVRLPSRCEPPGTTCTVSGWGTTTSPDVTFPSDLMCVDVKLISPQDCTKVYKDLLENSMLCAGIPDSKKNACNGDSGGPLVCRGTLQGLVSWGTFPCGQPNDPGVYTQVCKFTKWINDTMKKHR
DDE Tn7 FP inh: disrupts Tn7 cyclic peptide binding to fibrin D-Dimer-E complex | P02675 | FP displacement of FITC-Tn7 peptide from fibrin DD(E); 0% = median of compound wells per plate | inhibition, % at 8.3 µM | 370,000 compounds, 0.13% hits | AID 720508;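 active means inhibition above the mean of compounds falling within the control limits plus 3 SD of them, cut at about 14% in these data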
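Assay system: Human fibrin DD(E) protein | Medium: Tris buffer with calcium and detergent, pH 7.8 | Reagent: 0.1 µM fluorescent Tn7 | Compound dosing: Single point at 8.3 µM | Times: 10 min preincubation, 3 h with tracer, room temperature | Detection: Fluorescence polarization of the labelled Tn7 tracer | Controls: Aha-Tn7 high control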
Tn6 DDE FP: disrupts Tn6 cyclic peptide binding to fibrin D-Dimer-E complex; P02675; 370,000 compounds, 0.21% hits; inhibition, % at 8.3 µM; AID 720509; Fibrin DD(E) TRITC-Tn6 fluorescence polarization displacement;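 active means inhibition above a per-campaign cutoff: mean of compounds within control limits plus 3 SD, cut at about 15% in these data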
Neddyl inh conf: confirmation of human cullin neddylation inhibitors. shares compounds with Neddyl block. TR-FRET cullin neddylation biochemical assay. calls only at 25 µM. 1,800 compounds, 13% hits. AID 652217; in the data active means inhibition above about 40%;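 further: neddylation substrate is the cullin 1 ring ligase complex with SKP2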
Calls only; . = inactive; / = not tested or not shown; + = active, no number.

SMILES	MT1-MMP act inh	SKN-1 inh	Neddyl block	KLK7 zymogen act	DDE Tn7 FP inh	Tn6 DDE FP	Neddyl inh conf
c1ccc(-c2nc3ccccn3c2NC2CCCC2)nc1	.	.	+	.	.	.	/
CCOc1ccccc1N(C(=O)c1snc(C(N)=O)c1N)C(C(=O)NCC1CCCO1)c1ccc2ncccc2c1 (stereo unspecified)	.	.	+	.	.	.	.
CC(C)c1nc(SCC(=O)Nc2cccc(S(N)(=O)=O)c2)n[nH]1	.	.	.	.	.	.	/
NC(=S)NN=Cc1nccc2c(C(F)(F)F)cccc12	.	.	.	.	.	.	/
CCCCCCn1c(SCC(=O)Nc2cc(C)on2)nc2ccccc2c1=O	.	.	.	.	.	.	/
COc1ccc(-c2cc(C(=O)NCC(c3ccco3)N(C)C)c3ccccc3n2)cc1OC (stereo unspecified)	.	.	+	.	.	.	.
CC1(C)SC(C)(C)N(C=O)C1C(=O)O (stereo unspecified)	.	.	.	.	.	.	/
CN(Cc1ccccc1F)C(=O)CN1c2cccc3cccc(c23)S1(=O)=O	.	.	+	.	.	.	+
Cc1ccc(S(=O)(=O)Nc2nc3ccccc3nc2NCC2CCCO2)cc1 (stereo unspecified)	.	.	+	.	.	.	.
CNc1cncc(-c2ccccc2NC(C)=O)n1	.	.	+	.	.	.	.
COCCCn1c(C)cc(C(=O)CN2c3cccc4cccc(c34)S2(=O)=O)c1C	.	.	+	.	.	.	.
N=c1c(C(=O)NC2CCCCC2)cc2c(=O)n3ccccc3nc2n1Cc1ccco1	.	.	/	.	.	.	/
CCOc1ccc(NC(=O)C(C)Sc2nnc(C)n2C)cc1 (stereo unspecified)	.	.	.	.	.	.	/
Cc1ccc(C(C)C)c(OCc2ccc(C(=O)N/N=C/c3ccc(O)cc3O)cc2)c1	.	.	+	.	.	.	/
Cc1cc(C)c(C(=O)C(C)OC(=O)Cc2n[nH]c(=O)c3ccccc23)cc1C (stereo unspecified)	.	.	.	.	.	.	/
CC(=O)Nc1cccc(NC(=O)CN2c3cccc4cccc(c34)S2(=O)=O)c1	.	.	+	.	.	.	.
CC(CCc1ccccc1)NC(=O)c1cncc(Br)c1 (stereo unspecified)	.	.	.	.	.	.	/
O=C(c1ccc(Cl)c(S(=O)(=O)N2CCCCCC2)c1)N1CCCC(C(F)(F)F)C1 (stereo unspecified)	.	.	.	.	.	.	/
O=C(CCn1cnc2ccccc21)N/N=C/c1ccccc1O	.	.	+	.	.	.	.
c1cnn2c(-c3ccc4c(c3)CCO4)cnc2c1	.	.	/	.	.	.	/
Cc1cc(C(O)c2ncc(-c3ccccc3)[nH]2)ccc1F (stereo unspecified)	.	.	.	/	/	/	/
Cc1ncc(C(O)c2ccccc2)n1Cc1ccccc1 (stereo unspecified)	.	.	.	.	.	.	/
COc1ccccc1C(=O)Nc1ccc2c(c1)nc1n2CCN(Cc2ccccc2)C1	.	.	+	.	.	.	.
COc1ccc(Nc2nnc(-c3ccc(C)cc3)c3ccccc23)cc1C(=O)N1CCCCC1	.	.	+	.	.	.	.
COc1ccc(C(=O)Cn2c3ccccc3n3nc(CCC(=O)O)c(=O)nc23)cc1OC	.	.	+	.	.	.	/
SMILES	MT1-MMP act inh	SKN-1 inh	Neddyl block	KLK7 zymogen act	DDE Tn7 FP inh	Tn6 DDE FP	Neddyl inh conf
CC1Cc2ccccc2N1C(=O)c1cc2c(=O)n3ccccc3nc2n1C (stereo unspecified)	.	.	+	.	.	.	+
CN1CCc2c(sc3c2C(=O)NC(/C=C/c2ccco2)N3)C1 (stereo unspecified)	.	.	.	.	.	.	/
COc1ccc(CNC(=O)C[C@H]2C[C@H](C(=O)N3CCCCC3)[C@@]3(CCc4ccccc4)c4[nH]c5cc(-c6ccco6)ccc5c4CCN3C2=O)cc1OC	.	.	.	/	/	/	/
O=C1c2ccccc2NC(c2ccccn2)N1c1ccc(Cl)cc1 (stereo unspecified)	.	.	+	.	.	.	/
COc1ccc(NC(C)C(=O)N2CCN(Cc3ccccc3)CC2)cc1 (stereo unspecified)	.	.	.	.	.	.	/
COc1ccc(Cl)cc1-c1nc(SCC(=O)N(C)C)n[nH]1	.	.	.	.	.	.	/
O=C(NCc1ccccc1)c1nc(-c2c(F)cccc2F)oc1-c1ccccc1	.	.	+	.	.	.	/
COc1ccc(-c2cc(-c3ccccc3O)[nH]n2)cc1	.	.	.	.	.	.	/
COc1ccc2cc(C(C)=O)c(=O)oc2c1	.	.	.	.	.	.	/
CCCC(C(=O)NCCC(C)C)N(Cc1ccccc1)C(=O)c1snc(C(N)=O)c1N (stereo unspecified)	.	.	+	.	.	.	.
COc1ccc(C(CCN2CCOCC2)c2c(OC)cc(OC)c3c(-c4ccccc4)cc(=O)oc23)cc1 (stereo unspecified)	.	.	+	.	.	.	.
Cc1ccc(CS(=O)(=O)Cc2ccc(C(=O)NCCCN3CCOCC3)o2)cc1	/	.	.	.	.	.	/
COC(=O)c1ccc2c(=O)n(CCCCCC(=O)O)c(=O)[nH]c2c1	.	.	+	.	.	.	/
O=C(N/N=C/C=C\c1ccco1)c1ccccn1	.	.	+	.	.	.	.
COc1ccc(/C=N/NC(=O)c2cc(-c3ccccc3OC)nc3ccccc23)cc1COC(C)=O	.	.	+	.	.	.	/
NC(=O)CN1CCN(S(=O)(=O)c2ccc(Cl)cc2)CC1	.	.	.	.	.	.	/
CCOc1ccc(S(=O)(=O)N2CCC(C(=O)N3CCOCC3)CC2)cc1Cl	.	.	.	.	.	.	/
CC1CC(=O)Nc2ccccc2N1C(=O)CSc1ccc2ccccc2n1 (stereo unspecified)	.	.	.	.	.	.	/
C=CCOc1ccc2c3c(c(=O)oc2c1)CCCC3	.	.	/	.	.	.	/
COc1ccc(C(C(=O)NC2CCCC2)N(C(=O)c2snc(-c3ccc(F)cc3)c2N)c2ccc(OC)cc2)cc1 (stereo unspecified)	.	.	.	.	.	.	/
COC(=O)c1cccc([N+](=O)[O-])c1CN1CCCC(C(N)=O)C1 (stereo unspecified)	.	.	+	.	.	.	.
CC[C@]12c3[nH]c4cc(-c5ccco5)ccc4c3CCN1C(=O)[C@@H](CC(=O)NCC13CC4CC(CC(C4)C1)C3)C[C@@H]2C(=O)N1CCN(C(=O)C2CC2)CC1	.	.	/	.	.	.	/
COc1ccc(N2CCN(S(=O)(=O)CCNC(=O)COc3ccccc3)CC2)cc1	.	.	.	.	.	.	/
CN1CCN(CCNC(=O)c2ccc3nc(-c4ccc(F)cc4)c(-c4ccc(F)cc4)nc3c2)CC1	.	.	+	.	.	.	/
O=C1CSC(=S)N1Cc1ccccc1	.	.	.	.	.	.	/
